Assay results taken from ChEMBL document CHEMBL1124476, “1-(2-aminoethyl)-6-aryl-4H- [1,2,4]triazolo[4,3-a][1,4]benzodiazepines with diuretic and natriuretic activity” (J Med Chem, 1989).

Legend:
[1] = Diuretic activity at 40 mg/kg (screening dose-61.6 umol/kg) in […] in a one stage experiment; T/C = urine vol of treated rats / urine vol of control rats; format: functional
In short: (§1)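 40 mg/kg given by gavage in 25 mL/kg 0.9% saline with 0.5% (carboxymethyl)cellulose. Four rats per agent, two per metabolism cage; 20 controls; 5 h urine. T/C = treated/control urine volume. Stage-1 T/C of 1.66 or more leads to stage 2; product T/C1·T/C2 of 3.34 or more counts as active.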

[2] = Diuretic activity at 40 mg/kg (screening dose-55.2 umol/kg) in […] in a one stage experiment; T/C = urine vol of treated rats / urine vol of control rats; format: functional; in short: as §1
[3] = Diuretic activity at 40 mg/kg (screening dose-55.2 umol/kg) in […] in a two stage experiment; T/C1.2 = urine vol of treated rats / urine vol of control rats; format: functional; in short: as §1
Rattus norvegicus [4] = organism: Rattus norvegicus; assay: […]; format: ADME, organism-based, Urine; parameters: dose 10 mg/kg, route oral; conditions: in vivo, po, 10 mg/kg
In short: (§2)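 Male Sprague-Dawley rats, about 160 g, fasted 24 h and water withheld 1 1/2 h beforehand; food and water withheld during the test. Dosing by gavage with 25 mL/kg 0.9% saline containing 0.5% (carboxymethyl)cellulose, agent dissolved or suspended. Three cages of two rats each per dose, held in metabolism cages. Urine collected over 5 h. Volume given in mL, Na+ in mequiv. Significance versus control at P < 0.05.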

Rattus norvegicus [5] = assay: Mean excretion of chloride in conscious rats at a dose of 100 mg/kg given orally; format: ADME, organism-based; parameters: dose 100 mg/kg, route oral; conditions: in vivo, po
In short: (§3)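 Secondary dose-response in male Sprague-Dawley rats (~160 g), fasted and hydrated as in the primary screen. Oral gavage at 0.3-100 mg/kg in 25 mL/kg saline/0.5% CMC, three cages of two rats per dose. Urine collected 5 h; Na, K, Cl, HCO3 measured. Values are mean excretion (mequiv), compared with controls at P < 0.05.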

[6] = Diuretic activity at 40 mg/kg (screening dose-68.7 umol/kg) in […] in a two stage experiment; T/C1.2 = urine vol of treated rats / urine vol of control rats; format: functional; in short: as §1
Rattus norvegicus [7] = assay: Mean excretion of potassium in conscious rats at a dose of 30 mg/kg given orally; format: ADME, organism-based; parameters: dose 30 mg/kg, route oral; conditions: in vivo, po; in short: as §3
Rattus norvegicus [8] = assay: Mean excretion of chloride in conscious rats at a dose of 3.0 mg/kg given orally; format: ADME, organism-based; parameters: dose 3 mg/kg, route oral; conditions: in vivo, po; in short: as §3
[9] = Diuretic activity at 40 mg/kg (screening dose-68.7 umol/kg) in […] in a one stage experiment; T/C = urine vol of treated rats / urine vol of control rats; format: functional; in short: as §1
Rattus norvegicus [10] = assay: Mean excretion of potassium in conscious rats at a dose of 1.0 mg/kg given orally; format: ADME, organism-based; parameters: dose 1 mg/kg, route oral; conditions: in vivo, po; in short: as §3
Rattus norvegicus [11] = organism: Rattus norvegicus; assay: […]; format: ADME, organism-based, Urine; parameters: dose 0.3 mg/kg, route oral; conditions: in vivo, po, 0.3 mg/kg
In short: (§4)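 Dose-response test in male Sprague-Dawley rats of about 160 g, fasted 24 h, with water withheld 1½ h before and during the test. Each rat got a single gavage of 25 mL/kg 0.9% saline with 0.5% carboxymethylcellulose carrying the agent (0.3–100 mg/kg range). Rats were housed two per metabolism cage, and urine was collected for 5 h. Mean urine volume (mL) was compared with controls (P < 0.05).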

Rattus norvegicus [12] = assay: Mean excretion of Cl- in conscious rats at a dose of 0.3 mg/kg given orally; format: ADME, organism-based, Urine; parameters: dose 0.3 mg/kg, route oral; conditions: in vivo, po; in short: as §4
Rattus norvegicus [13] = organism: Rattus norvegicus; assay: […]; format: ADME, organism-based, Urine; parameters: dose 100 mg/kg, route oral; conditions: in vivo, po, 100 mg/kg; in short: as §2
Rattus norvegicus [14] = assay: Mean excretion of chloride in conscious rats at a dose of 1.0 mg/kg given orally; format: ADME, organism-based; parameters: dose 1 mg/kg, route oral; conditions: in vivo, po; in short: as §3
Rattus norvegicus [15] = assay: Mean excretion of sodium in conscious rats at a dose of 30 mg/kg given orally; format: ADME, organism-based; parameters: dose 30 mg/kg, route oral; conditions: in vivo, po; in short: as §2
Rattus norvegicus [16] = organism: Rattus norvegicus; assay: […]; format: ADME, organism-based, Urine; parameters: dose 30 mg/kg, route oral; conditions: in vivo, po, 30 mg/kg; in short: as §2
Rattus norvegicus [17] = assay: Mean excretion of potassium in conscious rats at a dose of 100 mg/kg given orally; format: ADME, organism-based; parameters: dose 100 mg/kg, route oral; conditions: in vivo, po; in short: as §3
Rattus norvegicus [18] = organism: Rattus norvegicus; assay: […]; format: ADME, organism-based, Urine; parameters: dose 1 mg/kg, route oral; conditions: in vivo, po, 1 mg/kg; in short: as §4
Rattus norvegicus [19] = assay: Mean excretion of potassium in conscious rats at a dose of 10 mg/kg given orally; format: ADME, organism-based; parameters: dose 10 mg/kg, route oral; conditions: in vivo, po; in short: as §3
Rattus norvegicus [20] = assay: Mean excretion of sodium in conscious rats at a dose of 100 mg/kg given orally; format: ADME, organism-based; parameters: dose 100 mg/kg, route oral; conditions: in vivo, po; in short: as §2
Rattus norvegicus [21] = assay: Mean excretion of chloride in conscious rats at a dose of 10 mg/kg given orally; format: ADME, organism-based; parameters: dose 10 mg/kg, route oral; conditions: in vivo, po; in short: as §3
Rattus norvegicus [22] = assay: Mean excretion of chloride in conscious rats at a dose of 30 mg/kg given orally; format: ADME, organism-based; parameters: dose 30 mg/kg, route oral; conditions: in vivo, po; in short: as §3
Rattus norvegicus [23] = assay: Mean excretion of […] in conscious rats at a dose of 1.0 mg/kg given orally; format: ADME, organism-based; parameters: dose 1 mg/kg, route oral; conditions: in vivo, po; in short: as §2
Rattus norvegicus [24] = assay: Mean excretion of sodium in conscious rats at a dose of 0.3 mg/kg given orally; format: ADME, organism-based; parameters: dose 0.3 mg/kg, route oral; conditions: in vivo, po; in short: as §2
Rattus norvegicus [25] = assay: Mean excretion of sodium in conscious rats at a dose of 10 mg/kg given orally; format: ADME, organism-based; parameters: dose 10 mg/kg, route oral; conditions: in vivo, po; in short: as §2
Rattus norvegicus [26] = assay: Mean excretion of potassium in conscious rats at a dose of 0.3 mg/kg given orally; format: ADME, organism-based; parameters: dose 0.3 mg/kg, route oral; conditions: in vivo, po; in short: as §3
Rattus norvegicus [27] = organism: Rattus norvegicus; assay: […]; format: ADME, organism-based, Urine; parameters: dose 3 mg/kg, route oral; conditions: in vivo, po, 3 mg/kg; in short: as §2
Rattus norvegicus [28] = assay: Mean excretion of potassium in conscious rats at a dose of 3.0 mg/kg given orally; format: ADME, organism-based; parameters: dose 3 mg/kg, route oral; conditions: in vivo, po; in short: as §3
Rattus norvegicus [29] = assay: Mean excretion of sodium in conscious rats at a dose of 3.0 mg/kg given orally; format: ADME, organism-based; parameters: dose 3 mg/kg, route oral; conditions: in vivo, po; in short: as §2
[30] = Diuretic activity at 40 mg/kg (screening dose-90.5 umol/kg) in […] in a one stage experiment; T/C = urine vol of treated rats / urine vol of control rats; format: functional; in short: as §1
Canis familiaris [31] = assay: Effect of compound on glomerular filtration rate before infusion with 10 mg/kg/hr fose into renal artery of anesthetized dogs; format: ADME, organism-based, Canis lupus familiaris; conditions: dog, in vivo
In short: (§5)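 Anesthetized dogs; drug added to saline pumped at 0.3 mL/min through a needle into one renal artery, contralateral kidney as control. 10 mg/kg per h, with 30-60 min stabilization first. Urine volume and GFR (inulin clearance) taken before and after infusion; means ± SEM in mL/min, N = 5, P < 0.05.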

Canis familiaris [32] = assay: Effect of compound on glomerular filtration rate after infusion with 10 mg/kg/hr fose into renal artery of anesthetized dogs; format: ADME, organism-based, Canis lupus familiaris; conditions: dog, in vivo; in short: as §5
[33] = Diuretic activity at 40 mg/kg (screening dose-90.5 umol/kg) in […] in a two stage experiment; T/C1.2 = urine vol of treated rats / urine vol of control rats; format: functional; in short: as §1
Canis familiaris [34] = assay: Effect of compound on urinary volume after infusion with 10 mg/kg/hr fose into renal artery of anesthetized dogs; format: ADME, organism-based, Canis lupus familiaris, Urine; conditions: dog, in vivo; in short: as §5
Canis familiaris [35] = assay: Effect of compound on urinary volume before infusion with 10 mg/kg/hr fose into renal artery of anesthetized dogs; format: ADME, organism-based, Canis lupus familiaris, Urine; conditions: dog, in vivo; in short: as §5

Row | Structure (SMILES) | Mean urine volume (Rattus norvegicus [4]) | Mean excretion of Cl- (Rattus norvegicus [5]) | Mean excretion of K+ (Rattus norvegicus [7]) | Mean excretion of Cl- (Rattus norvegicus [8]) | Mean excretion of K+ (Rattus norvegicus [10]) | Mean urine volume (Rattus norvegicus [11]) | Mean excretion of Cl- (Rattus norvegicus [12]) | Mean urine volume (Rattus norvegicus [13]) | Mean excretion of Cl- (Rattus norvegicus [14]) | Mean excretion of Na+ (Rattus norvegicus [15]) | Mean urine volume (Rattus norvegicus [16]) | Mean excretion of K+ (Rattus norvegicus [17]) | Mean urine volume (Rattus norvegicus [18]) | Mean excretion of K+ (Rattus norvegicus [19]) | Mean excretion of Na+ (Rattus norvegicus [20]) | Mean excretion of Cl- (Rattus norvegicus [21]) | Mean excretion of Cl- (Rattus norvegicus [22]) | Mean excretion of Na+ (Rattus norvegicus [23]) | Mean excretion of Na+ (Rattus norvegicus [24]) | Mean excretion of Na+ (Rattus norvegicus [25]) | other results
1 | Clc1ccc2c(c1)C(c1ccccc1)=NCc1nnc(C(CN3CCN(c4ccccc4)CC3)c3ccccc3)n1-2.O=C(O)C(=O)O (centres undefined) | – | – | – | – | – | – | – | – | – | – | – | – | – | – | – | – | – | – | – | – | T/C 1 [1]: 0.95
2 | CN(C)CCc1nnc2n1-c1ccc(Cl)cc1C(c1ccccc1)=NC2 | – | – | – | – | – | – | – | – | – | – | – | – | – | – | – | – | – | – | – | – | T/C 1 [2]: 1.66; T/C 1.2 [3]: 3.04
3 | CN(C)CCc1nnc2n1-c1ccc(Br)cc1C(c1ccccc1)=NC2 | 5.9 mL | 1.42 m equiv | 0.16 m equiv | 0.82 m equiv | 0.23 m equiv | 3.99 mL | 0.66 m equiv | 13 mL | 0.65 m equiv | 1 m equiv | 8.44 mL | 0.27 m equiv | 4.38 mL | 0.21 m equiv | 1.57 m equiv | 0.74 m equiv | 0.94 m equiv | 0.65 m equiv | 0.66 m equiv | 0.68 m equiv | T/C 1.2 [6]: 7.84; T/C 1 [9]: 2.98; Mean excretion of K+ (Rattus norvegicus [26]): 0.25 m equiv; Mean urine volume (Rattus norvegicus [27]): 5.97 mL; Mean excretion of K+ (Rattus norvegicus [28]): 0.23 m equiv; Mean excretion of Na+ (Rattus norvegicus [29]): 0.78 m equiv
4 | CN(C)CC(c1ccccc1)c1nnc2n1-c1ccc(Cl)cc1C(c1ccccc1)=NC2 (centres undefined) | 6.7 mL | 1.26 m equiv | 0.27 m equiv | 0.89 m equiv | 0.25 m equiv | 4.15 mL | 0.73 m equiv | 9.54 mL | 0.81 m equiv | 1.8 m equiv | 12 mL | 0.27 m equiv | 4.47 mL | 0.22 m equiv | 1.51 m equiv | 1.16 m equiv | 1.72 m equiv | 0.81 m equiv | 0.74 m equiv | 1.15 m equiv | T/C 1 [30]: 2.1; GFR (Canis familiaris [31]): 23 mL/min; GFR (Canis familiaris [32]): 18 mL/min; T/C 1.2 [33]: 5.27; Urinary volume (Canis familiaris [34]): 0.9 mL/min; Mean excretion of K+ (Rattus norvegicus [26]): 0.25 m equiv; Urinary volume (Canis familiaris [35]): 0.2 mL/min; Mean urine volume (Rattus norvegicus [27]): 5.36 mL; Mean excretion of K+ (Rattus norvegicus [28]): 0.22 m equiv; Mean excretion of Na+ (Rattus norvegicus [29]): 0.82 m equiv
